Values after ≈ are worked out from the molar mass of the structure shown. Residues, ends and D or L forms follow the SMILES beside them.
How the values were obtained:
Assay type in all cases: cell-based
[1] = tested on: Escherichia coli MTCC 443; assay: Antibacterial activity, Mueller Hinton Broth microdilution MIC; conditions: for Potency relative to standard drug Ampicillin against E. coli: ratio of MIC values vs Ampicillin (MIC 100 μg mL^−1)
[2] = tested on: Candida albicans MTCC 227; assay: Antifungal activity, Muller Hinton Broth dilution MIC; conditions: for MIC (anti-fungicidal activity) C. a.: Candida albicans MTCC 227, Muller Hinton Broth dilution, Sabouraud's dextrose broth, 28 °C, aerobic, 48 hours, triplicate experiments
Outline: (§1)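 Broth dilution in Mueller Hinton medium. Test compounds were screened in triplicate at 1000, 500, 250 and 200 μg mL−1; actives were diluted further and retested. Fungal growth was followed in Sabouraud's dextrose broth at 28 °C, aerobic, for 48 h. MIC was taken as the lowest concentration preventing visible growth. Nystatin served as reference standard. Stocks were kept at −70 °C in trypticase-soy broth with 20% glycerol and subcultured three times before use.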

[3] = tested on: Aspergillus niger MTCC 282; assay: as above; conditions: for MIC (anti-fungicidal activity) A. n.: Aspergillus niger MTCC 282, Muller Hinton Broth dilution, Sabouraud's dextrose broth, 28 °C, aerobic, 48 hours, triplicate experiments
Outline: as §1

[4] = tested on: Pseudomonas aeruginosa MTCC 1688; assay: Antibacterial activity, Mueller Hinton Broth microdilution MIC; conditions: ratio of MIC values vs Ampicillin (MIC 100 μg mL^−1)
[5] = tested on: Staphylococcus aureus MTCC 96; assay: as above; conditions: vs Ampicillin (MIC 250 μg mL^−1)
[6] = tested on: Streptococcus pyogenes MTCC 442; assay: as above; conditions: ratio of MIC values vs standard drug (MIC 100 μg mL^−1)
[7] = vs Nystatin (active at 100 μg mL^−1)

Row | Structure (SMILES) | MIC ([1]; Escherichia coli, MTCC443, 48 h, read-out: MIC (anti-bacterial activity) E. c.) | MIC (anti-fungicidal activity) C. a. [2] | MIC (anti-fungicidal activity) A. n. [3] | Potency relative to standard drug Ampicillin against P. aeruginosa [4] | Potency relative to standard drug Ampicillin against E. coli [1] | Potency relative to control drug Ampicillin against Staphylococcus aureus [5] | Potency relative to standard drug Ampicillin against Streptococcus pyogenes [6] | Potency relative to Nystatin against Candida albicans [2, 7] | Potency relative to Nystatin against Aspergillus niger [3, 7]
1 | CC1(C)S[C@@H]2[C@H](NC(=O)[C@H](N)c3ccccc3)C(=O)N2[C@H]1C(=O)O [Ampicillin, reference compound] | 100 µg/mL (≈ 286 µM) | – | – | – | – | – | – | – | –
2 | N=C(N)NCCC[C@H](NC(=O)[C@H](Cc1c[nH]cn1)NC(=O)[C@@H]1CCCN1C(=O)[C@H](CS)NC(=O)CN)C(=O)N[C@@H](CS)C(=O)O [Compound 7a, H-Gly-Cys-Pro-His-Arg-Cys-OH] (H-GCPHRC-OH) | – | 60 µg/mL (≈ 89.3 µM) | 65 µg/mL (≈ 96.8 µM) | – | – | – | – | – | –
3 | C[C@H](N)C(=O)N[C@@H](CS)C(=O)N1CCC[C@H]1C(=O)N[C@@H](Cc1c[nH]cn1)C(=O)N[C@@H](CCCNC(=N)N)C(=O)N[C@@H](CS)C(=O)O [Compound 7b, H-Ala-Cys-Pro-His-Arg-Cys-OH] (H-ACPHRC-OH) | – | 55 µg/mL (≈ 80.2 µM) | 50 µg/mL (≈ 72.9 µM) | 2 times | around 2 times | almost twice potent | – | – | –
4 | CC(C)[C@H](N)C(=O)N[C@@H](CS)C(=O)N1CCC[C@H]1C(=O)N[C@@H](Cc1c[nH]cn1)C(=O)N[C@@H](CCCNC(=N)N)C(=O)N[C@@H](CS)C(=O)O [Compound 7c, H-Val-Cys-Pro-His-Arg-Cys-OH] (H-VCPHRC-OH) | – | 35 µg/mL (≈ 49 µM) | 40 µg/mL (≈ 56 µM) | 2 times | 2.5 times | almost twice potent | 2 times | – | –
5 | CC(C)C[C@H](N)C(=O)N[C@@H](CS)C(=O)N1CCC[C@H]1C(=O)N[C@@H](Cc1c[nH]cn1)C(=O)N[C@@H](CCCNC(=N)N)C(=O)N[C@@H](CS)C(=O)O [Compound 7d, H-Leu-Cys-Pro-His-Arg-Cys-OH] (H-LCPHRC-OH) | – | 20 µg/mL (≈ 27.5 µM) | 35 µg/mL (≈ 48.1 µM) | 2.5 times | 4 times | – | five time more potent | five times more potent | almost three times more potent
6 | N=C(N)NCCC[C@H](NC(=O)[C@H](Cc1c[nH]cn1)NC(=O)[C@@H]1CCCN1C(=O)[C@H](CS)NC(=O)[C@@H]1CCCN1)C(=O)N[C@@H](CS)C(=O)O [Compound 7e, H-Pro-Cys-Pro-His-Arg-Cys-OH] (H-PCPHRC-OH) | – | 50 µg/mL (≈ 70.2 µM) | 55 µg/mL (≈ 77.3 µM) | – | around 2 times | almost twice potent | – | – | –
7 | N=C(N)NCCC[C@H](NC(=O)[C@H](Cc1c[nH]cn1)NC(=O)[C@@H]1CCCN1C(=O)[C@H](CS)NC(=O)[C@@H](N)Cc1ccc(O)cc1)C(=O)N[C@@H](CS)C(=O)O [Compound 7f, H-Tyr-Cys-Pro-His-Arg-Cys-OH] (H-YCPHRC-OH) | – | 40 µg/mL (≈ 51.4 µM) | 50 µg/mL (≈ 64.3 µM) | 2 times | around 2 times | almost twice potent | – | – | –
8 | C[C@@H]1[C@H](O)[C@@H](C)/C=C/C=C/CC/C=C/C=C/C=C/C=C/C(O[C@H]2O[C@H](C)[C@@H](O)[C@H](N)[C@@H]2O)CC2O[C@](O)(CC(O)C(O)CCC(O)CC(O)CC(O)CC(=O)O[C@H]1C)CC(O)C2C(=O)O (some centres unmarked) [Nystatin, reference compound] | – | 100 µg/mL (≈ 108 µM) | 100 µg/mL (≈ 108 µM) | – | – | – | – | – | –

Source: publication PMC11145139 (RSC Advances, 2024)
